{
  "source": "paper PMC7781173",
  "about": "(Amino Acids, 2021)",
  "key": {"human C5 [1]": {"target": "T1, human C5 (Homo sapiens, UniProt P01031)", "T1 sequence (P01031 19-673 limits assumed)": "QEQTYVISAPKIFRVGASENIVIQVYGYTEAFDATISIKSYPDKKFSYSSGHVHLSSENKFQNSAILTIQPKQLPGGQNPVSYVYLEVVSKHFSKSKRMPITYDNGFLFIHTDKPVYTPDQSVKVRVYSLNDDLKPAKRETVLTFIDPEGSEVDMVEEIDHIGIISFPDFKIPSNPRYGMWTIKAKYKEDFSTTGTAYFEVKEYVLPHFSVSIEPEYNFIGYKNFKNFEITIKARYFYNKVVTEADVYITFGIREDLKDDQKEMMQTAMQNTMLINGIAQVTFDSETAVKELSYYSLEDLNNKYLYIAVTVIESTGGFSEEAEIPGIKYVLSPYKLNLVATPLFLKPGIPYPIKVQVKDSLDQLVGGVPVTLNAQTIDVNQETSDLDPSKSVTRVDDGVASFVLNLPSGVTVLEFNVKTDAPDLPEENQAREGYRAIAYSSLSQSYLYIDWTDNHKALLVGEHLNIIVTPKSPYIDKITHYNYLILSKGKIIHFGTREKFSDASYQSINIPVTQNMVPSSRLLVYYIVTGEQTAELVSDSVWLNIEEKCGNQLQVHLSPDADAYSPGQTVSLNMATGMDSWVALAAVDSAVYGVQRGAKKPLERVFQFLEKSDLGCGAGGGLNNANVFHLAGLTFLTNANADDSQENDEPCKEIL", "T1 sequence (P01031 678-1676 limits assumed)": "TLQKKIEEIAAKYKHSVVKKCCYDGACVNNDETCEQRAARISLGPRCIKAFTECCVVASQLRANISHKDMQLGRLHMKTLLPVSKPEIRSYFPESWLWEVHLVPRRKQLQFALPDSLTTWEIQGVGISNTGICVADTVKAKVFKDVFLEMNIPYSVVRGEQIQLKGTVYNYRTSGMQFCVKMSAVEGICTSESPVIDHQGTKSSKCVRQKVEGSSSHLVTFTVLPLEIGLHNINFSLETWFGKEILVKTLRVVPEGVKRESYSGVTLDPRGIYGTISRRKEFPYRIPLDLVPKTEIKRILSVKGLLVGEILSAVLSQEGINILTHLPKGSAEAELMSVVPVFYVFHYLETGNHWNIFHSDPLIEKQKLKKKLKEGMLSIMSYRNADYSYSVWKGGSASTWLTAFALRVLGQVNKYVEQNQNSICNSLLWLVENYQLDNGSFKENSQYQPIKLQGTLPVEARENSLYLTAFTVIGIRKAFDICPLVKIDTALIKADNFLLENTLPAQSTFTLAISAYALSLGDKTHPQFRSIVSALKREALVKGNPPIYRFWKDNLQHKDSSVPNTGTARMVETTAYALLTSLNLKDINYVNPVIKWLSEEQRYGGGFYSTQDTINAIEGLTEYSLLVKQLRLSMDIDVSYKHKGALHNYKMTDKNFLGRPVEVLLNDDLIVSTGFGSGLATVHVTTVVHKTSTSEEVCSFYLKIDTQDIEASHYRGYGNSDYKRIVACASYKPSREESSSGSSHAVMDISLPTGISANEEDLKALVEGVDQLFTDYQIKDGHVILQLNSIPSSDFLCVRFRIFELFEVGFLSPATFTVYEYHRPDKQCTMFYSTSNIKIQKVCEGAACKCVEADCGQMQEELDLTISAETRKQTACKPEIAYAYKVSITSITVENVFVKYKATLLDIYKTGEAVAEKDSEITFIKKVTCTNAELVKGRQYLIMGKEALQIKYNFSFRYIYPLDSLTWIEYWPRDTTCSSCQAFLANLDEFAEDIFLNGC", "conditions": "ref Hoarty et al. [2015]; Ricardo et al. [2017]; cited from earlier work"}, "C5": {"tested_on": "C5", "conditions": "background statement, reference not given; cited from earlier work"}, "human C5 [2]": {"target": "T1, human C5", "experiment": "Ex vivo human whole blood assay", "format": "cell-based", "conditions": "summary statement", "summary_of_the_method": "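Fresh blood from healthy volunteers, anticoagulated with lepirudin at 50 μg/mL. Pre-treated with test compound (1 nM to 1 μM) for 30 min at 37 °C, then stimulated with E. coli O111:B4 LPS at 200 ng/mL for 24 h at 37 °C. Centrifuged at 2000×g for 10 min at 4 °C; plasma C5a quantified by commercial ELISA. Concentration–response format.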"}, "rodent C5": {"tested_on": "rodent C5", "conditions": "ref Hoarty et al. [2015]; Ricardo et al. [2017]; cited from earlier work"}, "C5b": {"tested_on": "C5b", "conditions": "prevents assembly of the MAC; ref Yee et al. [2015]; cited from earlier work"}},
  "data": [
    {"substance": "zilucoplan", "values": [
      {"measurement": "human C5 cleavage", "setting": "human C5 [1]", "value": "does bind and inhibit human C5 cleavage"},
      {"measurement": "C5 cleavage", "setting": "C5", "value": "inhibit C5 cleavage"},
      {"measurement": "LPS-induced C5a production from human blood", "setting": "human C5 [2]", "value": "blocks LPS-induced C5a production"},
      {"measurement": "rodent C5 cleavage", "setting": "rodent C5", "value": "little to no effect"},
      {"measurement": "binding to C5b; C5b binding to C6", "setting": "C5b", "value": "binds to C5b, thereby competitively inhibiting C5b binding to C6"}
    ]}
  ]
}
